From article PMC11429891 (bioRxiv, 2024)
pKd: −log10 of the molar value. Bridge positions count the residues as written; N and C are the ends. Peptide text beside a SMILES is read from it.

Key:
human recombinant SNAP25 = human recombinant SNAP25 (Homo sapiens, UniProt P60880); assay: Quartz crystal microbalance binding to SNAP25
In short: (§1)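 The 5 MHz Cr/Au quartz crystal was cleaned with isopropanol, ethanol and water. It was treated with 20 mM mercaptopropanesulfonate in 10 mM H₂SO₄ for 30 min, then with 10 µM (monomer) poly(allylamine hydrochloride) at pH 8 for 10 min. Human recombinant SNAP25 or BSA was deposited at 0.01 mg/mL for 10 min. After a baseline in 500 µL PBS, 50 µL of 300 µM peptide stock in PBS was added and mass change recorded.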

[1] = Quartz crystal microbalance, PAH-BSA control multilayer; type: binding; conditions: label-free, peptide 30μM final in PBS
In short: as §1

[2] = system: adhesion of U87MG cells to collagen VI; assay: U87MG adhesion to collagen VI-coated plates; type: cell-based; conditions: CES 30μM, 24 h, then 48 h, DAPI nuclei count
In short: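 Wells were coated with collagen VI (5 µg/cm² from 50 µg/ml in 500 mM acetic acid) for 1 h at room temperature, then washed with PBS. U87MG cells were seeded with or without anti-SNAP25 antibody (5 µg/mL) or 30 µM test peptide. Medium was changed at 24 h and culture continued 48 h. Cells were fixed in 4% PFA, blocked and DAPI-stained, and nuclei were counted per image area (1.2 mm²).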

AD brain vasculature = conditions: ref [9], cited from earlier work
[3] = Quartz crystal microbalance, PAH control layer; type: binding; conditions: label-free, peptide 30μM final in PBS
U87MG cells [4] = assay: Viability without laser irradiation; type: cell-based; conditions: up to 30μM, 30 min at 37°C, no laser irradiation, 24 h, MTS
[5] = system: connective tissue growth factor (CTGF) bound to the vascular extracellular matrix; conditions: ref [9]; cited from earlier work
recombinant SNAP25 [6] = assay: ELISA binding to SNAP25-coated plates; design: species or system human; conditions: plates coated with recombinant SNAP25, FAM-labeled peptide
[7] = system: intracranial U87MG glioblastoma; assay: In vivo homing, intracranial U87MG glioblastoma; design: species or system mice (female athymic nude), human U87MG xenograft; conditions: 30 nmoles i.v., 60 min circulation
In short: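 Tumors were induced in female athymic nude mice by intracranial injection of 3×10^5 U87MG cells into the right striatum (2 mm lateral, 2 mm posterior to bregma, 2.5 mm deep) and grown 9 days. Mice received FAM-labelled peptide, 30 nmol in PBS i.v., for 60 min, then PBS perfusion, 4% PFA fixation, sucrose and OCT. 10 µm sections were stained without permeabilization for FAM with CD31 or SNAP25. n=3.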

healthy brain = assay: In vivo homing, healthy brain; design: species or system mice; conditions: 30 nmoles i.v., 60 min circulation, n=3
In short: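 Healthy (non-tumor) mice received FAM-labelled peptide, 30 nmol i.v. in PBS, for 60 min. Mice were perfused with PBS, and brains were fixed in 4% PFA, cryoprotected in sucrose and embedded in OCT. Sections were stained without permeabilization for FAM and SNAP25 (primary 1/100 overnight at 4°C, secondary 1/200). n=3.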

MCF10CA1a tumors = assay: In vivo homing, orthotopic MCF10CA1a breast tumors; design: species or system athymic nude mice, human triple-negative breast cancer cells; conditions: 30 nmoles i.v., 60 min circulation, n=3
In short: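 Orthotopic breast tumors: athymic nude mice were given 2×10^6 MCF10CA1a cells in PBS into the mammary gland and used 14 days later. FAM-labelled peptide (30 nmol in PBS) was injected i.v. and circulated 60 min, followed by PBS perfusion, overnight 4% PFA fixation, sucrose and OCT embedding. 10 µm sections were immunostained for FAM without permeabilization. n=3.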

Casein = assay: ELISA binding to casein-coated plates; conditions: plates coated with Casein, FAM-labeled peptide
WT-GBM tumors = assay: In vivo homing, WT-GBM glioblastoma model; design: species or system mice (Fox/Nu); conditions: 30 nmoles i.v., 60 min circulation, n=3
In short: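 Fox/Nu mice received 7×10^5 WT-GBM cells stereotactically into the right striatum and were used 6-7 days later. FAM-labelled peptide (30 nmol in PBS) was given i.v. and circulated 60 min. Mice were perfused intracardially with PBS, and organs were fixed in 4% PFA pH 7.4 overnight, sucrose-cryoprotected and OCT-embedded. 10 µm sections were stained without permeabilization for FAM and CD31 (primary 1/100 overnight 4°C; secondary 1/200). n=3.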

LN229 cells = assay: Photodynamic cytotoxicity; type: cell-based; conditions: 3μM conjugate, 30 min, 3 washes, 690nm laser 10 J/cm^2 (160 mW/cm^2), 24 h, MTS
In short: (§2)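 Cells (30.000/well) were attached overnight, then exposed 30 min to peptide–verteporfin conjugates at 3 µM final. Wells were washed 3× with full medium and refreshed. Irradiation used a 690 nm laser, 10 J/cm² at 160 mW/cm². After 24 h further culture, viability was measured by MTS/PMS (2 h, 37 °C, 5% CO₂), reading absorbance at 492 nm.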

HEK293T cells = assay: Photodynamic cytotoxicity; type: cell-based; conditions: 3μM conjugate, 30 min, 3 washes, 690nm laser 10 J/cm^2 (160 mW/cm^2), 24 h, MTS
In short: as §2

SK-N-AS cells = assay: Photodynamic cytotoxicity; type: cell-based; conditions: 3μM conjugate, 30 min, 3 washes, 690nm laser 10 J/cm^2 (160 mW/cm^2), 24 h, MTS
In short: as §2

U87MG cells [8] = assay: Photodynamic cytotoxicity; type: cell-based, human; conditions: 24 h, MTS
In short: as §2

recombinant SNAP25 [9] = assay: Binding of SNAP25 to ECM array; design: species or system human; conditions: recombinant SNAP25 1/200, overnight 4°C, A488 anti-SNAP25 detection
In short: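 Array slide of ECM proteins (collagens I, III, IV, V, VI, fibronectin, laminin, vitronectin, tropoelastin) washed in PBS and PBST, then blocked 1 h at room temperature in 5% BSA/5% FBS in PBST. Human recombinant SNAP25 was applied at 1/200 in 1/5-diluted blocking buffer overnight at 4°C. Bound protein was detected with A488 anti-SNAP25 at 1/200 overnight at 4°C, then imaged by fluorescence in the green channel.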

recombinant SNAP25 [10] = assay: Surface plasmon resonance, immobilized SNAP25; type: binding, human; conditions: read-out: KD (estimative), SPR; one-to-one model, SNAP25 via His-Tag/Ni-NTA, collagen 20μg/ml, 20 °C, OpenSPR
In short: (§3)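 SPR was run at 20 °C on an NTA sensor chip conditioned with 10 mM HCl, 200 mM imidazole and EDTA, then activated with 40 mM NiCl₂. His-tagged ligand was captured on channel 2 only: human recombinant SNAP25 at 150 µg/mL, or the control mouse M-CSF (28 kDa, 9-His) at 10 µg/mL. Collagen V or VI at 20 µg/ml in PBS flowed through both channels at 20 µl/min. Data were fitted to a one-to-one model.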

U87MG cells [11] = assay: U87MG cell culture on collagens V and VI, morphology; type: cell-based; conditions: versus plastic (colonies); 5μg/cm^2 collagen coating
In short: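 Plates were coated for 1 h at room temperature with bovine collagen VI or human collagen V (5 µg/cm², from 50 µg/ml in 500 mM acetic acid) and washed twice with PBS. U87MG cells were seeded and grown 24 h, then given fresh medium for another 48 h. Cells were fixed in 4% PFA, blocked, DAPI-stained and imaged by fluorescence microscopy.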

[12] = system: control protein (recombinant mouse macrophage colony-stimulating factor (M-CSF)); assay: Surface plasmon resonance, control protein; type: binding; conditions: control protein of similar molecular weight, immobilized in the same way, 20 °C
In short: as §3

human recombinant SNAP25, sequence (P60880 whole entry): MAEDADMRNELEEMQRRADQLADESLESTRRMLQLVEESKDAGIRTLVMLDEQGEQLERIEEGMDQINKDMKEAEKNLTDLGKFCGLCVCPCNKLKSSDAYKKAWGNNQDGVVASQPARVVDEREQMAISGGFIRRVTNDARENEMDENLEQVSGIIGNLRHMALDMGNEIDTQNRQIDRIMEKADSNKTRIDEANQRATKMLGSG

## CC(=O)N[C@H]1CSSC[C@@H](C(N)=O)NC(=O)[C@H](CCC(=O)O)NC(=O)[C@H](CO)NC(=O)[C@H](CC(C)C)NC(=O)[C@H](CC(C)C)NC(=O)[C@@H]2CCCN2C(=O)[C@H](CO)NC(=O)[C@H](CCC(=O)O)NC1=O [CES] (Ac-CESPLLSEC-NH2; disulfide 1-9)
Human recombinant SNAP25
  pKd: 7.62
Human recombinant SNAP25; SNAP25 on PAH layer, washing with PBS
  dissociation rate upon washing with PBS, QCM: slow dissociation rate
[1]
  binding to control multilayer PAH-BSA, QCM: did not bind to the control layers
[2]
  effect on adhesion of U87MG cells to collagen VI-coated plates: affected the adhesion of U87MG cells to collagen VI-coated plates
AD brain vasculature; genetically modified mouse AD model, in vivo phage library screen, will be reported elsewhere
  homing to blood vessels of AD brain: specifically accumulates (homes) in the blood vessels of AD brain
[3]
  binding to control layer PAH, QCM: did not bind to the control layers
U87MG cells [4]
  cytotoxicity of peptide alone, U87MG: did not elicit cytotoxicity

## CDAGRKQKC [reference compound]
[5]
  target molecule (receptor): connective tissue growth factor (CTGF) bound to the vascular extracellular matrix
AD brain vasculature; mouse AD model
  recognition of AD brain vasculature: recognize the vasculature of AD brain very early in the development of the disease

## FAM-Ahx-CESPLLSEC-NH2 (disulfide) [FAM-CES]
Recombinant SNAP25 [6]
  binding to SNAP25, ELISA: bound to SNAP25
[7]; n=3, FAM/CD31 immunostaining
  co-distribution with blood vessel marker CD31 in U87MG tumor: co-distributing with the blood vessel marker CD31
[7]; n=3, FAM/SNAP25 immunostaining
  colocalization with SNAP25 in U87MG tumors: apparent colocalization with SNAP25 in U87MG tumors
Healthy brain
  homing to healthy brain: no homing to healthy brain
MCF10CA1a tumors
  tumor homing, orthotopic breast cancer: no tumor homing
Casein
  binding to Casein, ELISA: not to Casein
WT-GBM tumors
  colocalization with CD31 in WT-GBM: showed colocalization with CD31
  homing to WT-GBM tumors: targeted WT-GBM tumors

## FAM-iRGD: FAM-labeled iRGD, another peptide with similar molecular weight and isoelectric point [reference compound]
Recombinant SNAP25 [6]
  binding to SNAP25, ELISA: did not bind to SNAP25

## Vert-Ahx-CESPLLSEC-NH2 (disulfide) [CES-V]
LN229 cells
  toxicity, irradiated, LN229: significant toxicity
HEK293T cells
  toxicity, irradiated, HEK293T: no toxicity
SK-N-AS cells
  toxicity, irradiated, SK-N-AS: no toxicity
U87MG cells [8]; 3μM conjugate, 30 min, 3 washes, 690nm laser 10 J/cm^2 (160 mW/cm^2)
  toxicity, irradiated, U87MG: significant toxicity
U87MG cells [8]; 3μM, 690nm laser, compared across U87MG, LN229, SK-N-AS, HEK293T
  difference in toxicity between irradiated CES-V and irradiated CtrlPep-V: only reached significance for U87MG

## collagen I: ECM protein on array
Recombinant SNAP25 [9]
  binding of SNAP25 to ECM proteins, array: non-binding

## collagen III: ECM protein on array
Recombinant SNAP25 [9]
  binding of SNAP25 to ECM proteins, array: non-binding

## collagen IV: ECM protein on array
Recombinant SNAP25 [9]
  binding of SNAP25 to ECM proteins, array: non-binding

## collagen V: Human type V Collagen-Lyophilized (Southern Biotech, Cat # 1270–01)
Recombinant SNAP25 [10]
  pKd: 5.14
U87MG cells [11]
  U87MG growth morphology on collagen-coated plates: formed monolayers and presented particles attached to the plate
[12]
  binding to control protein, SPR: no binding
Recombinant SNAP25 [9]
  binding of SNAP25 to ECM proteins, array: binding of SNAP25 to collagens V and VI

## collagen VI: Bovine Type VI Collagen-Solution (Southern Biotech Cat # 1300–02S)
Recombinant SNAP25 [10]
  pKd: 7.82
U87MG cells [11]
  U87MG growth morphology on collagen-coated plates: formed monolayers and presented particles attached to the plate
[12]
  binding to control protein, SPR: no binding
Recombinant SNAP25 [9]
  binding of SNAP25 to ECM proteins, array: binding of SNAP25 to collagens V and VI
